In the RNAGym collection of RNA variant scans (doi:10.1126/science.aae0568):
Fewer inactive variants are shown than the library holds.

B1: tRNA (parent)
chain: GUUCCGUUGGCGUAAUGGUAACGCGUCUCCCUCCUAAGGAGAAGACUGCGGGUUCGAGUCCCGUACGGAACG

Variants of: B1
Assay: yeast fitness relative to wild type (ratio to wild type); higher = fitter; tRNA-Arg(CCU), competitive growth, 37 C, YPD
Summary of the method: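 Genotype frequency changes were the basis for Darwinian fitness relative to wild type. The frequencies came from 100-nucleotide paired-end sequencing of gene amplicons from the start population and each end population of pooled yeast strains with tRNA-Arg(CCU) gene variants at the native locus. Competition ran in YPD at 37°C for 24 hours in six replicates, genotypes needed ≥ 100 starting reads, and estimates < 0.5 were set to 0.5.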

Variant | yeast fitness
GUUCCGUUGGCGUUAUGGUAACGCAUCUCCCUCCUAAGGAGAAGACUGCGGGUUCGAGUGCCGUAGGGAACG [A14U G25A C60G C66G] | ≤ 0.5
GUUCCGUUGGCGUUAUGGUAACGCAUCUCCCUCCUAAGGAGAAGACUGCGGGUUCGAGUCUCGUACGGAACG [A14U G25A C61U] | 0.649
GUUCCGUUGGCGUUAUGGUAACGCAUCUCCCUCCUAAGGAGAAGACUGCGGGUUCGAGUCCAAUACGGAGCG [A14U G25A C62A G63A A70G] | ≤ 0.5
GUUCCGUUGGCGUUAUGGUAACGCCUCUCCCUCCUAAGCAGAAGACUGCGGGUGCGAGUCCCGUUCGGAACG [A14U G25C G39C U54G A65U] | ≤ 0.5
GUUCCGUUGGCGUUAUGGUAACGCGUCUCCCUCCUAAGCAGAAGACUGCGGGUUCGAGUCCCGUACGGAACG [A14U G39C] | 0.507
GUUCCGUUGGCGUUAUGGUAACGCGUCUCCCUCCUAAGCAGAAGACUGCGGGUUGGAGUCCAGUACGGAACG [A14U G39C C55G C62A] | ≤ 0.5
GUUCCGUUGGCGUUAUGGUAACGCGUCUCCCUCCUAAGGAAAAGACUGCGGGUUCGAGUCCCGUACGGAACG [A14U G41A] | 0.674
GUUCCGUUGGCGUUAUGGUAACGCGUCUCCCUCCUAAGGACAAGACUGUGGGUUCGAGUCCCGUUCGGAACG [A14U G41C C49U A65U] | ≤ 0.5
GUUCCGUUGGCGUUAUGGUAACGCGUCUCCCUCCUAAGGACAAGACUGCGGGUUCGAGACACGUAUGCAACG [A14U G41C U59A C61A C66U G68C] | ≤ 0.5
GUUCCGUUGGCGUUAUGGUAACGCGUCUCCCUCCUAAGGAGAAAACUGCGGGUUCGACUCCCGUACGGAACG [A14U G44A G58C] | ≤ 0.5
GUUCCGUUGGCGUUAUGGUAACGCGUCUCCCUCCUAAGGAGAACACUGCGAGUUCGAGUCCCGUACGGAUCG [A14U G44C G51A A70U] | 0.596
GUUCCGUUGGCGUUAUGGUAACGCGUCUCCCUCCUAAGGAGAACACUGCGAGUUCGAGUCCCAUACGGAUCG [A14U G44C G51A G63A A70U] | ≤ 0.5
GUUCCGUUGGCGUUAUGGUAACGCGUCUCCCUCCUAAGGAGAACACUGCGGAUUCGAGCCCCGGACGGAACG [A14U G44C G52A U59C U64G] | 0.646
GUUCCGUUGGCGUUAUGGUAACGCGUCUCCCUCCUAAGGAGAAGACUACGGGUUCGAGUCCCGUACGGAUCG [A14U G48A A70U] | 0.661
GUUCCGUUGGCGUUAUGGUAACGCGUCUCCCUCCUAAGGAGAAGACUCCGGGUUCGAGUCCCGUACGGAACG [A14U G48C] | 0.714
GUUCCGUUGGCGUUAUGGUAACGCGUCUCCCUCCUAAGGAGAAGACUGCCGGAUCGUGUCCCGUUCGGAACG [A14U G50C U53A A57U A65U] | 0.687
GUUCCGUUGGCGUUAUGGUAACGCGUCUCCCUCCUAAGGAGAAGACUGCGGGUUCAAGUCCCGUACGGAACG [A14U G56A] | 0.619
GUUCCGUUGGCGUUAUGGUAACGCGUCUCCCUCCUAAGGAGAAGACUGCGGGUUCGAAUCUCGUACGGAACG [A14U G58A C61U] | 0.509
GUUCCGUUGGCGUUAUGGUAACGCGUCUCCCUCCUAAGGAGAAGACUGCGGGUUCGAGUCCCGUACAGAACG [A14U G67A] | 0.733

Variant | yeast fitness
GUUCCGUUGGCGUUAAGGUAACGCGUCUCCCUCCUAAGGAGAAGACUGCGGGUUCGAGUCCCGUUCGGAACG [A14U U16A A65U] | 0.626
GUUCCGUUGGCGUUAAGGUAACGCGUCUCCGUCCUAAGGAGAAGACCGCGGGUUCGAGUCCCGUACGCAACG [A14U U16A C31G U47C G68C] | ≤ 0.5
GUUCCGUUGGCGUUAAGGUAACGCGUCUCCCUGCUAAGGAGAAGACUGCGGGUUCGAGUCCCGUACGGAACG [A14U U16A C33G] | ≤ 0.5
GUUCCGUUGGCGUUACGGUAGCGUGUCUCCCUCCUAAGGAGAAGAGUGCGGGUUCGAGUCCUGUACGGAACG [A14U U16C A21G C24U C46G C62U] | ≤ 0.5
GUUCCGUUGGCGUUAGGGAAACGCGUCUCCCUCCUAAGGAGAAGACUGCGGGUUCAAGUCCCGUACAGAACG [A14U U16G U19A G56A G67A] | ≤ 0.5
GUUCCGUUGGCGUUAUGGAAACGCGUCUCCCUCCUAAGGAGAAGACUGCGGGUUCGAGUCCCGUACGGAACG [A14U U19A] | 0.709
GUUCCGUUGGCGUUAUGGAAACGCGUCUCCCUCCUCAGGAGAAGACUGCGGGUUCGACUCCCGUACGGUACG [A14U U19A A36C G58C A69U] | 0.555
GUUCCGUUGGCGUUAUGGAAACGGGUCUCCCUCCUAAGGAGAAGACUGCGGGUACGAGUCCCGUACGGAACG [A14U U19A C24G U54A] | ≤ 0.5
GUUCCGUUGGCGUUAUGGAAACGCGUCUCCUUCCUAAGGAGAAGACUGCGGGUUCGAGUCCCGUACGGAACG [A14U U19A C31U] | ≤ 0.5
GUUCCGUUGGCGUUAUGGAAACACGUCUCCCUCCUAAGGAGACGACUGCGGGUUCGGGUCCCGGACGGAACG [A14U U19A G23A A43C A57G U64G] | ≤ 0.5
GUUCCGUUGGCGUUAUGGCAACGCGUCUCCCUCCUAAGGAGAAGACUGCGGGUUCGAGUCCCGUUCGGAACG [A14U U19C A65U] | ≤ 0.5
GUUCCGUUGGCGUUAUGGGAACGCGUCUCGCUCCUAAGGAGAAGACUGCGGGUUCGAGUCCCGUACGGAACG [A14U U19G C30G] | ≤ 0.5
GUUCCGUUGGCGUUAUGGUAACGCGACUCCCUACUAAGGAGAAGACUGCGGGUUCGAGUCCCAUACGGAACG [A14U U26A C33A G63A] | ≤ 0.5
GUUCCGUUGGCGUUAUGGUAACGCGACUCCCUCCUAAGGAGAAGACUGCGGGUUGGAGUCCCGUCCGGAACG [A14U U26A C55G A65C] | ≤ 0.5
GUUCCGUUGGCGUUAUGGUAACGCGACUCCCUCCUAAGGAGAAGACUGCGGGUUCGAGUCCCGUAAGGAACG [A14U U26A C66A] | ≤ 0.5
GUUCCGUUGGCGUUAUGGUAACGCGCCUCCUUCCUAAGGAGAAGACUGCGGGUUCGAGUCCCGUACGAAACG [A14U U26C C31U G68A] | ≤ 0.5
GUUCCGUUGGCGUUAUGGUAACGCGUCACCCUUCUAAGGAGAAGACUGCGGGUUCGAGUCCCGUACGGAACG [A14U U28A C33U] | 0.714
GUUCCGUUGGCGUUAUGGUAACGCGUCACCCUCCUAAGGAGAAGAGUGCGGGUUCGAGUCCCGUACGGAACG [A14U U28A C46G] | ≤ 0.5
GUUCCGUUGGCGUUAUGGUAACGCGUCACCCUCCUAAGGACUAGACUGCGGAUUCGAGUCCCGUACGGACCG [A14U U28A G41C A42U G52A A70C] | ≤ 0.5
